Experimental data taken from ChEMBL document CHEMBL4177769, “Highly Selective and Potent Ectonucleotide Pyrophosphatase-1 (NPP1) Inhibitors Based on Uridine 5'-Pα,α-Dithiophosphate Analogues” (J Med Chem, 2018).
Calls of active or inactive are those of the source. The rule behind the calls is not given here.

What was measured:
[1] = target: T1, Ectonucleoside triphosphate diphosphohydrolase 8 (Homo sapiens) (UniProt Q5MY95); experiment: Inhibition of human NTPDase8 at 100 uM using ATP as substrate preincubated for 3 mins followed by substrate addition measured after 10 mins by malachite green reagent-based assay
T1 sequence (whole entry): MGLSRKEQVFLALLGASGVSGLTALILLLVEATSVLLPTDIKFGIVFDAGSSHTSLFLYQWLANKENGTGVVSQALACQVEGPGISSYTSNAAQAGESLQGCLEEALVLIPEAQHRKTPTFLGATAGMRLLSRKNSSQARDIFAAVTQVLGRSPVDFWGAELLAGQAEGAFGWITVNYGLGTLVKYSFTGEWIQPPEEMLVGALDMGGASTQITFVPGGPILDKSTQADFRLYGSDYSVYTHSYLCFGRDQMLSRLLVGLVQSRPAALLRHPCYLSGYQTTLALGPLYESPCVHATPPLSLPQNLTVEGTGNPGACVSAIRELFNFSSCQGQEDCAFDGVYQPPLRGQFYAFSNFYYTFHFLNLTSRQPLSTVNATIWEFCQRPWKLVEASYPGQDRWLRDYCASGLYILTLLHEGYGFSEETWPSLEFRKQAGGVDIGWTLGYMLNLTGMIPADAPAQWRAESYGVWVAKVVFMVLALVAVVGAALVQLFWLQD
In short: (§1)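 Compound at 100 μM, 3 min preincubation, 100 μM ATP, 10 min. Stopped with malachite green; Pi read at 630 nm. Blank with enzyme added after stop subtracted. Activity with ATP alone taken as 100%.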

[2] = target: P2Y purinoceptor 2 (Homo sapiens) (UniProt P41231); experiment: Agonist activity at recombinant human P2RY2 expressed in AD293 cells assessed as increase in intracellular calcium levels by Fluo-4/AM dye-based spectrofluorometer; format: functional, cell-based
In short: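 Human P2Y2, P2Y4 or P2Y6 receptor stably expressed in AD293 cells. Compound at 100 μM. Agonism read as change in intracellular calcium (Δ[Ca2+]i), with UDP or UTP as control.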

[3] = target: T2, Ectonucleoside triphosphate diphosphohydrolase 2 (Homo sapiens) (UniProt Q9Y5L3); experiment: Inhibition of human NTPDase2 at 100 uM using ATP as substrate preincubated for 3 mins followed by substrate addition measured after 10 mins by malachite green reagent-based assay; in short: as §1
T2 sequence (whole entry): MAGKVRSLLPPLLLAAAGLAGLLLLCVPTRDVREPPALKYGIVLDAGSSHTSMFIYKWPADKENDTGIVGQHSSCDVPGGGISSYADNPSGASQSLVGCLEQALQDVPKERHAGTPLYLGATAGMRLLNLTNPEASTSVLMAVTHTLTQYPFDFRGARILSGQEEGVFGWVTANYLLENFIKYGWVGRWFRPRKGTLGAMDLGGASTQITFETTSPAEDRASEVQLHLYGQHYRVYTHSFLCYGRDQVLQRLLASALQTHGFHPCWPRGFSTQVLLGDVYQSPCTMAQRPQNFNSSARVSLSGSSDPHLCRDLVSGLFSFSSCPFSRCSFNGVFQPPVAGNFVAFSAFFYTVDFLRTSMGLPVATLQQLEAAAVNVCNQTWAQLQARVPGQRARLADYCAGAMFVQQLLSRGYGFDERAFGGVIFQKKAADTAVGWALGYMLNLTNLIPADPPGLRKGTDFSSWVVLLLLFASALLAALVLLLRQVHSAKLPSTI

[4] = target: T3, Ectonucleoside triphosphate diphosphohydrolase 1 (Homo sapiens) (UniProt P49961); experiment: Inhibition of human NTPDase1 at 100 uM using ATP as substrate preincubated for 3 mins followed by substrate addition measured after 10 mins by malachite green reagent-based assay; in short: as §1
T3 sequence (whole entry): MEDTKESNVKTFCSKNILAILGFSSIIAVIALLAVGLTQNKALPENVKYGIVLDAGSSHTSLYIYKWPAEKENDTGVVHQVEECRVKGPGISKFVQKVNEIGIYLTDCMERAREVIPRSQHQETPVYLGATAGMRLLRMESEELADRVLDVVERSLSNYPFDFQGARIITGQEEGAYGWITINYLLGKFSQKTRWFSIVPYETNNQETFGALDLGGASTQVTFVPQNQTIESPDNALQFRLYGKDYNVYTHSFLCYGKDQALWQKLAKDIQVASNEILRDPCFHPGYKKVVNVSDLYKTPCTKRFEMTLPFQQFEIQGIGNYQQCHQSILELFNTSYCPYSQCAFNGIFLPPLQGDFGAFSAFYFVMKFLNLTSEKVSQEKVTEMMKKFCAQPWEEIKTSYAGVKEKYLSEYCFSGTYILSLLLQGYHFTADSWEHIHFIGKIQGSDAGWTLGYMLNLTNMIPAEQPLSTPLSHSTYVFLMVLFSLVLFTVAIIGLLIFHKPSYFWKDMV

[5] = target: P2Y purinoceptor 6 (Homo sapiens) (UniProt Q15077); experiment: Agonist activity at recombinant human P2RY6 expressed in AD293 cells assessed as increase in intracellular IP1 levels; format: functional, cell-based
In short: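 Human P2Y6 receptor stably expressed in AD293 cells. Compound at 100 μM. Gq activation read as accumulation of inositol 1-phosphate (IP1).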

P2Y purinoceptor 2 (Homo sapiens), sequence (P41231 whole entry): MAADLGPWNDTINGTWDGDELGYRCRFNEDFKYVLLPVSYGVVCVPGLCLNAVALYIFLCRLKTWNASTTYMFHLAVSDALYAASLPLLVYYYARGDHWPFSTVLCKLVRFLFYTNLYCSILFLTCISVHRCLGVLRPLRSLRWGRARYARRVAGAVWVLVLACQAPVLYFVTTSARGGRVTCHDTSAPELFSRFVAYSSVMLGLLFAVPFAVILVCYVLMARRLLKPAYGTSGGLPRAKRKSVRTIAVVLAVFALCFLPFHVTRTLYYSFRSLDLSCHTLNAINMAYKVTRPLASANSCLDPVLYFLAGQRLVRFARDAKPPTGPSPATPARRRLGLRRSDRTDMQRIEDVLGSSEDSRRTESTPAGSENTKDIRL
P2Y purinoceptor 6 (Homo sapiens), sequence (Q15077 whole entry): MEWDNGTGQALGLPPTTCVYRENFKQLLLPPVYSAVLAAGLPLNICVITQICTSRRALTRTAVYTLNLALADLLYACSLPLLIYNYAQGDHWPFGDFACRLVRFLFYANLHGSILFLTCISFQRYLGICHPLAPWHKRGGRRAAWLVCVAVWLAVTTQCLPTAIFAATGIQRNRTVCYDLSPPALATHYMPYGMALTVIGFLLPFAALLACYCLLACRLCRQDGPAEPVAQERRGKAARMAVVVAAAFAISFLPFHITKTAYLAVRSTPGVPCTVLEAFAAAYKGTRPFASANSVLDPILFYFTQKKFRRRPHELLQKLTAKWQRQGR

Compound	inhibition [1]	Activity [2]	inhibition [3]	inhibition [4]	Activity [5]
O=c1ccn([C@@H]2O[C@H](COP(=S)(S)OP(=O)(O)O)[C@@H](O)[C@H]2O)c(=O)[nH]1 (stereo not given in full)	15%	inactive	15%	15%	Active
O=c1ccn([C@@H]2O[C@H](COP(=S)(S)OP(=O)(O)CP(=O)(O)O)[C@@H](O)[C@H]2O)c(=O)[nH]1 (stereo not given in full)	15%	inactive	15%	15%	inactive
O=c1ccn([C@@H]2O[C@H](COP(=S)(S)OP(=O)(O)OP(=O)(O)O)[C@@H](O)[C@H]2O)c(=O)[nH]1 (stereo not given in full)	inactive	inactive	inactive	inactive	Active
